Converted amounts (≈) assume the structure as drawn.
These compounds were tested on Mycobacterium tuberculosis (assay: Minimum Inhibitory Concentration against Mycobacterium tuberculosis ATCC 35828 PZA resistant form).
Assay type: functional
Summary of the method: (§1)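 Broth macrodilution in tubes of modified Middlebrook 7H10 broth (agar and malachite green omitted) with 10% OADC and 0.05% Tween 80 at pH 5.8. Cultures were grown 3 days at 37 °C on a rotary shaker, then diluted with 7H10 broth to 1 Klett unit/mL. Stocks were made in water or DMSO and filter-sterilised; 2-fold serial dilutions were tested. Tubes shaken 7–10 days at 37 °C, with a drug-free control. MIC = lowest concentration (μg/mL) with no visible turbidity.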
Work on `CCCCOC(=O)c1cnc(Cl)cn1` yielded an MIC of 0.5 µg/mL (≈ 2.33 µM). For `CCCOC(=O)c1cnc(Cl)cn1`, the MIC was 0.25 µg/mL (≈ 1.25 µM). `O=C(Oc1c(Br)cc(Br)cc1Br)c1cnccn1` showed an MIC of 32 µg/mL (≈ 73.2 µM). `CCCCCCCCCCOC(=O)c1cnc(Cl)cn1` showed an MIC of 0.5 µg/mL (≈ 1.67 µM). `CCCCCCCC(C)OC(=O)c1cnc(Cl)cn1` (centres undefined) showed an MIC of 2 µg/mL (≈ 7.02 µM). For `CCCCCCCCC(C)OC(=O)c1cnc(Cl)cn1` (centres undefined), the MIC was < 0.03 µg/mL. With `CCCCCC(CC)OC(=O)c1cnc(C)cn1` (centres undefined) the MIC was 1 µg/mL (≈ 3.99 µM). With `CCCCCCCCCC(C)OC(=O)c1cnc(Cl)cn1` (centres undefined) the MIC was 1 µg/mL (≈ 3.2 µM). For `C=CCOC(=O)c1cnc(Cl)cn1`, the MIC was 2 µg/mL (≈ 10.1 µM). `CCCCCCCCCCCCCCCOC(=O)c1cnccn1` showed an MIC of 1 µg/mL (≈ 2.99 µM). Work on `O=C(OCc1ccccc1)c1cnccn1` yielded an MIC of 2 µg/mL (≈ 9.34 µM). `Cc1cnc(C(=O)O)cn1` was tested, and the MIC was > 64 µg/mL. `COC(=O)c1cnccn1` showed an MIC of 64 µg/mL (≈ 463 µM). With `CCCCCCCCOC(=O)c1cnc(Cl)cn1` the MIC was < 0.03 µg/mL. `CCCCCCCCCCCC(C)OC(=O)c1cnc(Cl)cn1` (centres undefined) was tested, and the MIC was 0.5 µg/mL (≈ 1.47 µM). `CC(C)COC(=O)c1cnccn1` gave an MIC of 64 µg/mL (≈ 355 µM). `O=C(OCc1ccccc1)c1cnc(Cl)cn1` gave an MIC of 1 µg/mL (≈ 4.02 µM). Compound `O=C(O)c1cnccn1` [PYRAZINOIC ACID] has an MIC of 32 µg/mL (≈ 258 µM). `CCCCCC(C)OC(=O)c1cnc(Cl)cn1` (centres undefined) was tested, and the MIC was 0.06 µg/mL (≈ 0.234 µM). With `O=C(Oc1ccc(F)cc1)c1cnccn1` the MIC was 16 µg/mL (≈ 73.3 µM). `CCOC(=O)c1cnc(Cl)cn1` was tested, and the MIC was > 16 µg/mL. Compound `COC(=O)c1cnc(Cl)cn1` has an MIC of 16 µg/mL (≈ 92.7 µM). `CCCCCOC(=O)c1cnc(Cl)cn1` gave an MIC of 0.12 µg/mL (≈ 0.525 µM). `CCCCCCOC(=O)c1cnc(Cl)cn1` was tested, and the MIC was 0.5 µg/mL (≈ 2.06 µM). In the case of `NC(=O)c1cnccn1` [PYRAZINAMIDE], the MIC is reported as 2050 µg/mL (≈ 16600 µM). With `CCCCCCCCCCOC(=O)c1cnccn1` the MIC was 0.25 µg/mL (≈ 0.946 µM). `CCCCCCC(C)OC(=O)c1cnc(Cl)cn1` (centres undefined) was tested, and the MIC was 0.5 µg/mL (≈ 1.85 µM). For `CC(C)COC(=O)c1cnc(Cl)cn1`, the MIC was 2 µg/mL (≈ 9.32 µM). For `CCCCCCCCCCCOC(=O)c1cnc(Cl)cn1`, the MIC was 0.5 µg/mL (≈ 1.6 µM). In the case of `CC(C)(C)OC(=O)c1cnc(Cl)cn1`, the MIC is reported as 0.5 µg/mL (≈ 2.33 µM). With `CCCCCCCCCOC(=O)c1cnc(Cl)cn1` the MIC was < 0.03 µg/mL. `O=C(Oc1cccc2ccccc12)c1cnccn1` showed an MIC of 8 µg/mL (≈ 32 µM). `Cc1cc(C(C)(C)C)c(OC(=O)c2cnccn2)c(C(C)(C)C)c1` was tested, and the MIC was 128 µg/mL (≈ 392 µM). In the case of `CCCCCCCOC(=O)c1cnc(Cl)cn1`, the MIC is reported as < 0.03 µg/mL. In the case of `O=C(O)c1cnc(Cl)cn1`, the MIC is reported as 64 µg/mL (≈ 404 µM).

Each compound was assayed on Mycobacterium tuberculosis (assay: Minimum Inhibitory Concentration against Mycobacterium tuberculosis ATCC 35828 for PZA resistant form).
Assay type: functional
Summary of the method: as §1
For `CCCCCC(CC)OC(=O)c1cnc(Cl)cn1` (centres undefined), the MIC was 1 µg/mL (≈ 3.69 µM).

Each compound was assayed on Mycobacterium tuberculosis (assay: Minimum Inhibitory Concentration for PZA resistant forms against Mycobacterium tuberculosis ATCC 35828).
Assay type: functional
Summary of the method: as §1
Work on `CCCCCCCC(OC(=O)c1cnc(Cl)cn1)C(C)(C)C` (centres undefined) yielded an MIC of 2 µg/mL (≈ 6.12 µM). In the case of `CCCCCCCCCCC(OC(=O)c1cnc(Cl)cn1)C(C)(C)C` (centres undefined), the MIC is reported as 16 µg/mL (≈ 43.4 µM). With `CCCCCCCOC(=O)c1cnc(C)cn1` the MIC was 1 µg/mL (≈ 4.23 µM). `O=C(OCc1ccc(Br)cc1)c1cnc(Cl)cn1` was tested, and the MIC was > 16 µg/mL. `CCCCCCC(C)(CCCCC)OC(=O)c1cnc(Cl)cn1` (centres undefined) was tested, and the MIC was 16 µg/mL (≈ 46.9 µM). In the case of `CCCCCCCCC(C)(C)OC(=O)c1cnc(Cl)cn1`, the MIC is reported as 0.25 µg/mL (≈ 0.799 µM). `CCCCCC(C)(CCCC)OC(=O)c1cnc(Cl)cn1` (centres undefined) was tested, and the MIC was 16 µg/mL (≈ 51.1 µM). Work on `O=C(OCCc1ccccc1)c1cnc(Cl)cn1` yielded an MIC of 4 µg/mL (≈ 15.2 µM). Work on `CCCOC(=O)c1cnc(C)cn1` yielded an MIC of 1 µg/mL (≈ 5.55 µM). In the case of `CCCCCC(C)(CCCCC)OC(=O)c1cnc(Cl)cn1`, the MIC is reported as 16 µg/mL (≈ 48.9 µM). For `CCCCCCCCC(CC)OC(=O)c1cnc(Cl)cn1` (centres undefined), the MIC was 0.25 µg/mL (≈ 0.799 µM). `CC(C)(OC(=O)c1cnc(Cl)cn1)c1ccccc1` was tested, and the MIC was > 16 µg/mL. In the case of `CCCCCCCCC(C)(CCCC)OC(=O)c1cnc(Cl)cn1` (centres undefined), the MIC is reported as 8 µg/mL (≈ 22.5 µM). Compound `CCCCCCC(C)OC(=O)c1cnc(F)cn1` (centres undefined) has an MIC of 4 µg/mL (≈ 15.7 µM). `CCCCCCCC(OC(=O)c1cnc(Cl)cn1)C(C)C` (centres undefined) was tested, and the MIC was 2 µg/mL (≈ 6.39 µM). In the case of `CC(OC(=O)c1cnc(Cl)cn1)c1ccc(Br)cc1` (centres undefined), the MIC is reported as 16 µg/mL (≈ 46.8 µM). For `CCCCCCOC(=O)c1cnc(F)cn1`, the MIC was 8 µg/mL (≈ 35.4 µM). Compound `CCC(C)(CC)OC(=O)c1cnc(Cl)cn1` has an MIC of 4 µg/mL (≈ 16.5 µM). In the case of `Cc1ccc(C(C)OC(=O)c2cnc(Cl)cn2)cc1` (centres undefined), the MIC is reported as 2 µg/mL (≈ 7.23 µM). Work on `CCCCCCCC(C)(CCCCC)OC(=O)c1cnc(Cl)cn1` (centres undefined) yielded an MIC of 8 µg/mL (≈ 22.5 µM). With `CC(C)(C)C(OC(=O)c1cnc(Cl)cn1)c1ccccc1` (centres undefined) the MIC was 16 µg/mL (≈ 52.5 µM). Compound `CCCCCCC(C)(CCCC)OC(=O)c1cnc(Cl)cn1` (centres undefined) has an MIC of 16 µg/mL (≈ 48.9 µM). `CCCCCCCCCOC(=O)c1cnc(C)cn1` was tested, and the MIC was 2 µg/mL (≈ 7.57 µM). `O=C(OCCc1ccc(Cl)cc1)c1cnc(Cl)cn1` gave an MIC of 32 µg/mL (≈ 108 µM). For `CCCCCCCCCCOC(=O)c1cnc(F)cn1`, the MIC was 4 µg/mL (≈ 14.2 µM). For `CCCCCCC(C)(C)OC(=O)c1cnc(Cl)cn1`, the MIC was 0.25 µg/mL (≈ 0.878 µM). With `COC(=O)c1cnc(F)cn1` the MIC was 8 µg/mL (≈ 51.2 µM). In the case of `COC(=O)c1cnc(C)cn1`, the MIC is reported as > 16 µg/mL. Compound `CCCCCCCCCC(C)(C)OC(=O)c1cnc(Cl)cn1` has an MIC of 16 µg/mL (≈ 48.9 µM). With `O=C(OC(c1ccccc1)c1ccccc1)c1cnc(Cl)cn1` the MIC was 16 µg/mL (≈ 49.3 µM). Work on `CCCCC(OC(=O)c1cnc(Cl)cn1)c1ccccc1` (centres undefined) yielded an MIC of 8 µg/mL (≈ 26.2 µM). With `CCCCCCCC(C)(CCCC)OC(=O)c1cnc(Cl)cn1` (centres undefined) the MIC was 16 µg/mL (≈ 46.9 µM). `CCCCCCC(C)(CCCCCC)OC(=O)c1cnc(Cl)cn1` showed an MIC of 0.5 µg/mL (≈ 1.41 µM).

Reference: ChEMBL document CHEMBL1128446, “Pyrazinoic acid esters with broad spectrum in vitro antimycobacterial activity” (1995)
